# STAT3 act-1: IL-6 driven STAT3 reporter potentiators, primary screen, U3A cells, luciferase, luminescence, MLSCN library | activation (% of control), % at 5.6 µM | 190,000 tested, 0.91% active | IL-6 STAT3-luciferase reporter; 100% = signal with IL-6 EC80 alone;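 active means activation above the screen-wide mean of compound activation plus 3 SD, cut at about 130% in these data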;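 further: 0% = background luminescence of wells with medium and substrate only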
#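 Material: STAT1-lacking human U3A cells, STAT3 luciferase reporter | Benchmarks: IL-6-only wells as 100% reference | Probe or stimulus: IL-6 (33 ng/mL) | Timing: Compound 1 h, then IL-6 6 h at 37 °C | Detection: Luminescence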
# AHR activator: AHR activators, primary screen, cell-based, luminescence, luciferase reporter, human; activation, % at 5 µM; AID 2796, 2010; AHR-responsive luciferase reporter cells; 320,000 tested, 2.5% active; in the data active means activation above about 47%;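 further: 0% = vehicle wells and 100% = reference agonist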
# GAA850 FXN act: FXN promoter activators, primary screen, cell-based, luciferase luminescence, HEK293 lucGAA850; HEK293 lucGAA850 FXN promoter luciferase reporter, 24 h; percent of 10 µM SAHA response; activation, % at 6 µM; 360,000 tested, 0.56% active; AID 540364, 2011;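 active means activation above the average of all compounds screened plus 3 SD, cutoff fixed separately per campaign, cut at about 7.5% in these data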;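 further: 0% = DMSO wells and 100% = 10 µM SAHA wells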
# ABCB6 inh 2: ABCB6 transporter inhibitors, primary screen, K562-ABCB6 cells, flow cytometry, MLPCN library; ATP-binding cassette sub-family B member 6 (Homo sapiens), Q9NP58; K562-ABCB6 porphyrin accumulation, 1 h; hits give low values; fluorescence ratio to DMSO, % at 10 µM; 360,000 tested, 0.19% active;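 active means fluorescence ratio to DMSO below 75%, the collection mean minus 3 SD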;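 further: signal is porphyrin accumulated inside mitochondria; 100% equals median channel fluorescence of DMSO control wells; lower ratio means ABCB6 inhibition with less porphyrin fluorescence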
# STAT3 act-2: STAT3 reporter potentiators, retest of hits, confirmation, U3A cells, luciferase, luminescence | shares compounds with STAT3 act-1 | IL-6 potentiation; U3A cells lack STAT1; 100 means same as IL-6 alone | potentiation (% of control), % at 5.7 µM | 1,200 tested, 64% active | AID 1267, 2008;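 active means percent activation of the STAT3 luciferase reporter above a set limit taken from the earlier primary screen, cut at about 130% in these data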;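 further: 0% = background signal of medium plus substrate and 100% = median of IL-6 with DMSO wells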
# NFkB act 2: NF-kB reporter activators in human cells, counter-screen for STAT3 activator project | shares compounds with STAT3 act-1 | NF-kappaB reporter activation | activation (% of control), % at 5.7 µM | 1,200 tested, 11% active | AID 1309, 2008; in the data active means activation above about 120%;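 further: reporter induced by TNF-alpha stimulation; 100% = median of stimulated DMSO wells and 0% = no signal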
# STAT1 act: STAT1 reporter activators, IFN-gamma induced, counter-screen for STAT3 activator project, cell-based, NIH 3T3, luciferase luminescence; activation (% of control), % at 5.7 µM; shares compounds with STAT3 act-1; 1,200 tested, 13% active; NIH 3T3 STAT1-luciferase reporter;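 active means activation above the solvent-only control well mean plus 3 SD, set per screening run, cut at about 120% in these data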;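 further: 100% = IFN-gamma with DMSO median signal so 100% means no change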
# * = called active by the depositor; . = no result shown. Hits are enriched below; roughly 3.3% of the tested compounds scored in any of these assays.
SMILES,STAT3 act-1,AHR activator,GAA850 FXN act,ABCB6 inh 2,STAT3 act-2,NFkB act 2,STAT1 act
N#Cc1c(Cl)c(Cl)c2nnc(-c3ccc(Br)cc3)n2c1Cl,154*,55*,.,.,152*,106,95
CCc1cc(C(=O)OC)c(NC(=O)C2CC(=O)NN2Cc2ccccc2)s1 (stereo not drawn),98,3,5,102,.,.,.
COc1ccccc1-c1nnc(SCC(=O)NC2CCCCC2)o1,163*,22,3,101,146*,97,97
COn1c(=O)c(-c2ccc(C)cc2)[n+]([O-])c2ccccc21,.,31,5,95,.,.,.
Cc1nc2nc(-c3ccccc3)nn2c(C)c1Cl,179*,55*,6,100,169*,126*,138*
O=C(CN(Cc1ccco1)C(=O)CNS(=O)(=O)c1ccc(Cl)cc1)NCc1ccco1,.,-2,-1,104,.,.,.
c1ccc(NCc2cccnc2)cc1,102,1,-3,116,.,.,.
Cc1cc(N2CCCCCC2)nc2ccc(F)cc12,90,58*,-3,97,.,.,.
CC(C)[C@H](NC(=O)C1CCCC1)c1nc2ccccc2[nH]1,102,1,-3,104,.,.,.
Cc1cccc(-c2nnn3c2nc(NCCc2ccc(S(N)(=O)=O)cc2)c2ccccc23)c1,145*,50*,3,97,155*,102,112
Oc1ccccc1/C=N/n1c2ccccc2c2ccccc21,147*,20,1,92,137*,99,97
COc1ccc2nc(NCc3ccccc3)[nH]c2c1,106,17,2,96,.,.,.
NNC(=O)c1sc(-c2ccccc2)cc1N,104,66*,2,132,.,.,.
Cc1ccc(C(=O)OCC(=O)NC2CCCC2)cc1C,.,0,1,94,.,.,.
O=C(Nc1nccs1)c1ccc(-c2ccccc2Cl)o1,116,54*,5,95,.,.,.
O=C1CCC(C(=O)N2CCN(c3cnccn3)CC2)CN1CCc1ccccc1 (stereo not drawn),.,.,0,97,.,.,.
C[n+]1cccc(C(=O)N/N=C/c2ccc3c(c2)OCO3)c1,.,7,-1,103,.,.,.
CC(C)CC1c2[nH]c3ccccc3c2CCN1C(=O)c1cnccn1 (stereo not drawn),171*,16,.,.,.,.,.
CC(=O)Nc1ccc(NC(=O)c2ccc(CSc3ccccc3)o2)cc1,144*,6,4,87,113,105,107
CN(CC(=O)Nc1ccc(Cl)c(C(F)(F)F)c1)C(=O)CCNC(=O)c1ccco1,.,0,2,100,.,.,.
Oc1cccc(C2c3[nH]c4ccccc4c3CCN2Cc2ccoc2)c1 (stereo not drawn),138*,22,0,99,137*,102,94
O=C(Nc1cccc(Br)c1)c1cc(S(=O)(=O)N2CCOCC2)cs1,.,5,-1,90,.,.,.
COc1ccc(-c2sc3ccc(N4CCOCC4)cc3c2C#CC(C)(C)O)cc1,.,49*,3,98,.,.,.
CCOC(=O)C1(CC2CCCCO2)CCN(Cc2cc3ccccc3[nH]2)CC1 (stereo not drawn),144*,21,-2,106,136*,104,95
COCCNC(=O)C(=O)N/N=C/c1cccs1,99,8,0,99,.,.,.
CC(O)(c1ccc(F)c(F)c1)c1nc(-c2ccc(Cl)cc2)cs1 (stereo not drawn),.,.,3,99,.,.,.
CC(C)c1nc2oc3ccccc3c(=O)c2c(=O)n1-c1ccccc1,159*,103*,-5,100,132,103,113
Cc1ccnc(NC(=O)CCC(=O)N(CC(=O)NCc2ccccc2)c2ccc3c(c2)OCO3)c1,149*,13,3,95,144*,114,98
